Measured values taken from ChEMBL document CHEMBL3044849, “Synthesis and insecticidal activities of novel N-sulfenyl-N'-tert-butyl-N,N'-diacylhydrazines. 1. N-alkoxysulfenate derivatives” (2007).
≈ marks a conversion by molar mass, not a printed value.

Key:
Format in all cases: functional
Mythimna separata [1] = assay: Stomach toxicity against fourth-instar larval stage of Mythimna separata (Oriental armyworm) in compound-pretreated corn leaves assessed as mortality at 10 mg/kg at 25+/-1 degC measured after 4 days
Mythimna separata [2] = assay: Stomach toxicity against fourth-instar larval stage of Mythimna separata (Oriental armyworm) in compound-pretreated corn leaves assessed as mortality at 25 mg/kg at 25+/-1 degC measured after 4 days
Mythimna separata [3] = assay: Stomach toxicity against fourth-instar larval stage of Mythimna separata (Oriental armyworm) in compound-pretreated corn leaves assessed as mortality at 50 mg/kg at 25+/-1 degC measured after 4 days
Helicoverpa armigera = assay: Contact toxicity against fourth-instar larval stage of Helicoverpa armigeraassessed as mortality at 25 +/-1 degC applied topically on the thoracic tergite measured per gm of larva after 48 hr
Outline: (§1)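 Fourth-instar larvae of tobacco cutworm, Asian corn borer and cotton bollworm were used. Compounds in acetone at five to seven concentrations; 1 µL applied to the thoracic tergite by automatic microapplicator. Acetone-only control. Usually 40 insects per dose, four replicates, kept under rearing conditions at 25 ± 1 °C. Mortality at 48 h gave LD50; ratios use reference LD50 over test LD50.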

Mythimna separata [4] = assay: Stomach toxicity against fourth-instar larval stage of Mythimna separata (Oriental armyworm) in compound-pretreated corn leaves assessed as mortality at 2.5 mg/kg at 25+/-1 degC measured after 4 days
Mythimna separata [5] = assay: Stomach toxicity against fourth-instar larval stage of Mythimna separata (Oriental armyworm) in compound-pretreated corn leaves assessed as mortality at 5 mg/kg at 25+/-1 degC measured after 4 days
Mythimna separata [6] = assay: Toxic ratio of RH-5992 LD50 to compound LD50 for fourth-instar larval stage of Mythimna separata (Oriental armyworm) measured after 96 hr
Outline: (§2)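 Oriental armyworm fourth-instar larvae each received 0.306 µL of acetone dilution at varying concentrations on the thoracic tergite via platinum loop. Acetone-only control. Larvae were returned to rearing conditions at 25 ± 1 °C and mortality was scored 96 h after treatment. LD50 and LD90 were derived from triplicate treatments; ratios use reference over test values.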

Mythimna separata [7] = assay: Contact toxicity against fourth-instar larval stage of Mythimna separata (Oriental armyworm) assessed as mortality at 25 +/-1 degC applied topically on the thoracic tergite measured per larva after 96 hr; outline: as §2
Ostrinia furnacalis = assay: Contact toxicity against fourth-instar larval stage of Ostrinia furnacalis (Asian corn borer) assessed as mortality at 25 +/-1 degC applied topically on the thoracic tergite measured per gm of larva after 48 hr; outline: as §1
Spodoptera exigua [8] = assay: Toxic ratio of RH-5992 LC90 to compound LC90 for third-instar larval stage of Spodoptera exigua measured after 3 days by leaf-dip method
Spodoptera exigua [9] = assay: Toxic ratio of RH-5992 LC50 to compound LC50 for third-instar larval stage of Spodoptera exigua measured after 3 days by leaf-dip method
Spodoptera exigua [10] = assay: Stomach toxicity against third-instar larval stage of Spodoptera exigua in cabbage leaves assessed as mortality at 25 +/-1 degC treated for 3 secs before larval infestation measured after 3 days by leaf-dip method; settings: for LC50: Spodoptera exigua, Instar larval stage, 72 h
Outline: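 Leaf-dip assay: fresh cabbage leaf discs (5 cm × 3 cm) were dipped 3 s in test solution and air-dried, then placed singly in boxes with five third-instar beet armyworm larvae per disc. Water- and acetone-treated leaves served as controls. Held at 25 ± 1 °C; percentage mortality was read 3 days after treatment, in triplicate.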

Spodoptera litura = assay: Contact toxicity against fourth-instar larval stage of Spodoptera litura assessed as mortality at 25 +/-1 degC applied topically on the thoracic tergite measured per gm of larva after 48 hr; outline: as §1
Mythimna separata [11] = assay: Toxic ratio of RH-5992 LD90 to compound LD90 for fourth-instar larval stage of Mythimna separata (Oriental armyworm) measured after 96 hr; outline: as §2
Mythimna separata [12] = assay: Stomach toxicity against fourth-instar larval stage of Mythimna separata (Oriental armyworm) in compound-pretreated corn leaves assessed as mortality at 100 mg/kg at 25+/-1 degC measured after 4 days

Structure (SMILES)	mortality at 10 mg/kg (Mythimna separata [1])	mortality at 25 mg/kg (Mythimna separata [2])	mortality at 50 mg/kg (Mythimna separata [3])	mortality at 2.5 mg/kg (Mythimna separata [4])	mortality at 5 mg/kg (Mythimna separata [5])	further results
COSN(C(=O)c1ccccc1)N(C(=O)c1ccccc1)C(C)(C)C	0%	100%	100%	–	–	–
CCc1ccc(C(=O)N(SOC)N(C(=O)c2cc(C)cc(C)c2)C(C)(C)C)cc1	100%	100%	–	100%	100%	LD50 (Helicoverpa armigera): 73.907 µg; Ratio (Mythimna separata [6]): 141; LD50 (Mythimna separata [7]): 0.0195 µg; LD90 (Mythimna separata [7]): 0.0479 µg; LD50 (Ostrinia furnacalis): 44.961 µg; Ratio (Spodoptera exigua [8]): 5.1; RatioLC50 (Spodoptera exigua [9]): 3.4; LC90 (Spodoptera exigua [10]): 524.29 µg/mL (≈ 1260 µM); LC50 (Spodoptera exigua [10]): 24.4 µg/mL (≈ 58.7 µM); LD50 (Spodoptera litura): 16.061 µg; Ratio (Mythimna separata [11]): 154
CCOSN(C(=O)c1ccc(CC)cc1)N(C(=O)c1cc(C)cc(C)c1)C(C)(C)C	100%	100%	100%	70%	100%	–
CCCOSN(C(=O)c1ccc(CC)cc1)N(C(=O)c1cc(C)cc(C)c1)C(C)(C)C	100%	100%	100%	80%	90%	–
CCc1ccc(C(=O)N(SOC(C)C)N(C(=O)c2cc(C)cc(C)c2)C(C)(C)C)cc1	100%	100%	100%	50%	100%	–
CCCCOSN(C(=O)c1ccc(CC)cc1)N(C(=O)c1cc(C)cc(C)c1)C(C)(C)C	100%	100%	100%	90%	100%	–
CCc1ccc(C(=O)N(SOCC(C)C)N(C(=O)c2cc(C)cc(C)c2)C(C)(C)C)cc1	–	–	–	80%	100%	–
CCc1ccc(C(=O)N(SOC(C)(C)C)N(C(=O)c2cc(C)cc(C)c2)C(C)(C)C)cc1	100%	100%	100%	60%	70%	–
CCCCCOSN(C(=O)c1ccc(CC)cc1)N(C(=O)c1cc(C)cc(C)c1)C(C)(C)C	–	–	–	100%	100%	–
CCc1ccc(C(=O)N(SOC(C)(C)CC)N(C(=O)c2cc(C)cc(C)c2)C(C)(C)C)cc1	–	–	–	70%	80%	–
CCc1ccc(C(=O)N(SOCc2ccccc2)N(C(=O)c2cc(C)cc(C)c2)C(C)(C)C)cc1	–	–	–	70%	90%	–
CCc1ccc(C(=O)N(SOCCc2ccccc2)N(C(=O)c2cc(C)cc(C)c2)C(C)(C)C)cc1	–	–	–	50%	90%	–
CCc1ccc(C(=O)N(SOCCF)N(C(=O)c2cc(C)cc(C)c2)C(C)(C)C)cc1	–	–	–	70%	100%	–
CCc1ccc(C(=O)N(SOCC(F)(F)F)N(C(=O)c2cc(C)cc(C)c2)C(C)(C)C)cc1	–	–	–	90%	100%	–
CCc1ccc(C(=O)N(SOCCOC)N(C(=O)c2cc(C)cc(C)c2)C(C)(C)C)cc1	–	–	–	70%	90%	–
CCOCCOSN(C(=O)c1ccc(CC)cc1)N(C(=O)c1cc(C)cc(C)c1)C(C)(C)C	–	–	–	90%	100%	–
COSN(C(=O)c1ccc2c(c1C)OC(C)C2)N(C(=O)c1cc(C)cc(C)c1)C(C)(C)C (stereo not drawn)	–	–	–	80%	–	–
CCOSN(C(=O)c1ccccc1)N(C(=O)c1ccccc1)C(C)(C)C	–	0%	85%	–	–	mortality at 100 mg/kg (Mythimna separata [12]): 100%
CCCOSN(C(=O)c1ccccc1)N(C(=O)c1ccccc1)C(C)(C)C	10%	50%	90%	–	–	–
CC(C)OSN(C(=O)c1ccccc1)N(C(=O)c1ccccc1)C(C)(C)C	10%	100%	100%	–	–	–
CC(C)(C)OSN(C(=O)c1ccccc1)N(C(=O)c1ccccc1)C(C)(C)C	10%	100%	100%	–	–	–
Cc1cc(C)cc(C(=O)N(NC(=O)c2ccc3c(c2C)OC(C)C3)C(C)(C)C)c1 (stereo not drawn) [FUXIAN]	–	–	–	90%	100%	–
CC(C)(C)N(NC(=O)c1ccccc1)C(=O)c1ccccc1 [RH-5849]	0%	70%	100%	–	–	–
CCc1ccc(C(=O)NN(C(=O)c2cc(C)cc(C)c2)C(C)(C)C)cc1 [TEBUFENOZIDE]	100%	–	–	55%	95%	LD50 (Helicoverpa armigera): 1311.9 µg; Ratio (Mythimna separata [6]): 100; LD50 (Mythimna separata [7]): 0.0275 µg; LD90 (Mythimna separata [7]): 0.0739 µg; LD50 (Ostrinia furnacalis): 59.414 µg; Ratio (Spodoptera exigua [8]): 1; RatioLC50 (Spodoptera exigua [9]): 1; LC90 (Spodoptera exigua [10]): 2648.6 µg/mL (≈ 7510 µM); LC50 (Spodoptera exigua [10]): 83.4 µg/mL (≈ 237 µM); LD50 (Spodoptera litura): 527.12 µg; Ratio (Mythimna separata [11]): 100
